In assay [1] the test system is Aorta. Briefly: Antiangiogenic activity in Wistar rat aortic ring assessed as complete inhibition of microvessel sprouting at 25 uM after 7 days by phase-contrast microscopy. It is filed as functional, tissue-based.
Assay [2] has as its system HUVEC. Nature of the assay: Antiproliferative activity against HUVEC after 72 hrs by WST8 assay. Particulars: Homo sapiens. It is filed as functional, cell-based. The method in brief:
(§1)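 HUVECs at 1.5 × 10^4 cells/mL plated and grown 24 h. Medium then replaced with HuMedia EG2 containing compound or DMSO for 72 h at 37 C, 5% CO2. Proliferation read by WST-8 absorbance at 450 nm.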
(In general: Tetrazolium dyes change colour on reduction, which living cells bring about.)

Assay [3] relates to HUVEC. Briefly: Antiproliferative activity against HUVEC at 25 uM after 72 hrs by WST8 assay. The note with it: Homo sapiens. It is filed as functional. In outline:
as §1

In assay [4] the test system is HUVEC. Briefly: Antiangiogenic activity in HUVEC assessed as inhibition of VEGF-induced endothelial migration at > 5 uM after 6 hrs using Diff-Quik staining by modified Boyden chamber based chemotactic migration assay. The note with it: Homo sapiens. Format: functional, cell-based. In outline: (§2)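 Modified Boyden chamber, 8 μm membrane coated with 0.1% gelatin. HUVECs (2.5 × 10^5 cells/mL) in Medium 199 with 0.1% BSA in upper chamber. Lower well held Medium 199, 0.1% BSA, VEGF 10 ng/mL, with or without compound. After 6 h at 37 C, migrated cells methanol-fixed, Diff-Quik stained, counted in three fields at 200×.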

Assay [5] has as its system HUVEC. Briefly: Antiangiogenic activity in HUVEC assessed as complete inhibition of tube formation at 50 uM after 12 hrs by light microscopy matrigel based assay. It is filed as functional, cell-based. The note with it: Homo sapiens. The method in brief:
(§3)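 HUVECs (passages 3–7) at 1 × 10^5 cells/mL in HuMedia EG2 with compound or DMSO seeded onto solidified Matrigel. Incubated 12 h at 37 C, 5% CO2. Tube formation observed under inverted light microscope at 40× and photographed.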

In assay [6] the test system is HUVEC. Nature of the assay: Antiangiogenic activity in HUVEC assessed as inhibition of tube formation at 25 uM after 12 hrs by light microscopy matrigel based assay. Format: functional. Particulars: Homo sapiens. In outline: as §3
For assay [7], the target named is T1, Mitogen-activated protein kinase; ERK1/ERK2 (Homo sapiens) (UniProt P27361+P28482). Briefly: Inhibition of VEGF-stimulated ERK1/2 phosphorylation in HUVEC at 2.5 to 10 uM by Western blot analysis. It is filed as protein assay. The note with it: TDE = time-dependent effect. In outline:
(§4)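 Confluent HUVECs starved 16 h in RPMI 1640 with 5% FBS. Pretreated 60 min with compound (2.5–10 μM) or vehicle, then stimulated with VEGF 10 ng/mL for 10 min. Lysates (50 μg protein) run on SDS-PAGE under reducing conditions. Blots probed for phospho-Erk1/2 or phospho-Akt and total proteins; chemiluminescence detection.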
A general note: A western blot detects proteins with antibodies after separation by electrophoresis.

Assay [8] concerns Aorta. Nature of the assay: Antiangiogenic activity in Wistar rat aortic ring assessed as complete inhibition of microvessel sprouting at 2.5 uM after 7 days by phase-contrast microscopy. It is filed as functional, tissue-based.
Assay [9] relates to HUVEC. Briefly: Antiangiogenic activity in HUVEC assessed as inhibition of tube formation at 2.5 to 10 uM after 12 hrs by light microscopy matrigel based assay. Particulars: Homo sapiens. It is filed as functional, cell-based. The method in brief:
as §3

For assay [10], the system named is HUVEC. Briefly: Inhibition of VEGF-stimulated Akt phosphorylation in HUVEC at 2.5 to 10 uM after 1 hr by Western blot analysis. Format: cell-based. The note with it: Homo sapiens. The method in brief:
as §4

Assay [11] has as its system Mus musculus. Briefly: Antiangiogenic activity in C57BL/6 mouse assessed as decrease in hemoglobin level at 10 uM, sc after 7 days using hematoxylin eosin staining by matrigel plug assay relative to control. Format: functional, organism-based. In outline:
(§5)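 C57BL/6 mice, male, three per group; 0.5 mL Matrigel with bFGF (10 ng/mL) plus compound (10 μM) or DMSO vehicle injected subcutaneously, allowed to form a plug. After 7 days, plugs excised, formaldehyde-fixed, paraffin-embedded, sectioned, H&E stained. Plug hemoglobin quantified by QuantiChrom kit against hemoglobin standard. Means ± SEM; ANOVA with Dunnett or Student's t test.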

In assay [12] the test system is Aorta. Briefly: Antiangiogenic activity in Wistar rat aortic ring assessed as complete inhibition of microvessel sprouting at 2.5 uM after 7 days by phase-contrast microscopy relative to steperoxide A. Format: functional.
In assay [13] the target is T1, Mitogen-activated protein kinase; ERK1/ERK2 (Homo sapiens). Briefly: Inhibition of VEGF-stimulated ERK1/2 activation in HUVEC after 1 hr by Western blot analysis. Format: protein assay. The method in brief: as §4
Assay [14] has as its system Mus musculus. Nature of the assay: Antiangiogenic activity in C57BL/6 mouse assessed as inhibition of bFGF-induced neovascularization at 10 uM, sc after 7 days by matrigel plug assay relative to control. It is filed as functional, organism-based. The method in brief:
as §5

The subject of assay [15] is HUVEC. Briefly: Antiangiogenic activity in HUVEC assessed as inhibition of VEGF-induced endothelial migration after 6 hrs using Diff-Quik staining by modified Boyden chamber based chemotactic migration assay. It is filed as functional, cell-based. Particulars: Homo sapiens. The method in brief:
as §2

SMILES strings stand for the structures. Activity calls are given as the source filed them. The rule behind the calls is not given here.

From ChEMBL document CHEMBL2016456, “Antiangiogenic effect of chamigrane endoperoxides from a Thai mangrove-derived fungus” (J Nat Prod, 2011) come the findings set out here.

T1 sequence (P27361 whole entry, looked up): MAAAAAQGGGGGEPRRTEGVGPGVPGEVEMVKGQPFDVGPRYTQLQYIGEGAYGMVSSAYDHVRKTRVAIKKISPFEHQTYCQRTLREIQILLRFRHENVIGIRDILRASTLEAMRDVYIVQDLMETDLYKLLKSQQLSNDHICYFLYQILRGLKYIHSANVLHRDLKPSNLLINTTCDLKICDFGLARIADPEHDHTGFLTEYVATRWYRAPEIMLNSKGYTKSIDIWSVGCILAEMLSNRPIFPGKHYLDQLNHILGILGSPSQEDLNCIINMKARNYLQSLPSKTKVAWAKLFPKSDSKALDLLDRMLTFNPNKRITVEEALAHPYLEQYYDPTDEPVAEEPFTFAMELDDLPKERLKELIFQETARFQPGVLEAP
T1 sequence (P28482 whole entry, looked up): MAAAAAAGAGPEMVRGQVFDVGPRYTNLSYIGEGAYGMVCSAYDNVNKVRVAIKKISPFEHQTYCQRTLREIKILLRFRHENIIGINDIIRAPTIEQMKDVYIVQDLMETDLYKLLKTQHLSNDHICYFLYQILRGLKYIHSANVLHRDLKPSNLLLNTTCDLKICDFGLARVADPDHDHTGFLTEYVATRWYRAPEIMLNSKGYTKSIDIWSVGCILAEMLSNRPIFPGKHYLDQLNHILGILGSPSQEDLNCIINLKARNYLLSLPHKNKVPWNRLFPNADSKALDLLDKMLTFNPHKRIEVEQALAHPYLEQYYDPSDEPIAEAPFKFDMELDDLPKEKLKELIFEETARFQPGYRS

For `CC1(C)CCC(=O)[C@@]2(C)OO[C@@H]3C[C@@]12CC[C@H]3O`, the result in assay [1] was inactive.
Turning to `CC1(C)C=CC(=O)[C@@]2(C)OO[C@@H]3C[C@]12CCC3O` (stereo partly drawn), the result in assay [1] was Active.
For the compound `CC1(C)CCC(=O)[C@@]2(C)OO[C@@H]3C[C@@]12CCC3(O)CO` (stereo partly drawn), the outcome in [1] was inactive.
By IC50 is commonly meant the concentration at which inhibition is half-maximal. Low values mean inhibition by little substance, high ones a need for much substance. For orientation: inhibition means the drop in the measured response relative to a control, in per cent. Regarding `CC1(C)C=CC(=O)[C@@]2(C)OO[C@@H]3C[C@]12CCC3(O)CO` (stereo partly drawn) [MERULIN C], the Activity entry in assay [2] and in [15] was “Dose-dependent effect” each time. This compound also displayed an IC50 in assay [2] of 900 nM. Moreover, the inhibition at 25 µM came to 90% in [3] and 50% in assay [6]. Besides, the outcome in assay [4], in assay [8], in [11] and in assay [14] was Active. In addition, the inhibition entry in [5] is “Active”. Also, the inhibition result in assay [7] is “tde”; in assay [13] it was “Dose-dependent effect”. Also, the inhibition result in assay [9] and in assay [10] was “inactive” each time. Further, the “fold change (FC)” value in assay [12] was 10.
